In brackets after ≈: the same amount, converted by molar mass.
Key:
[1] = test system: Human immunodeficiency virus 1; test: Antiviral activity against HIV 1 isolate JRFL by single cycle infectivity assay; type: functional; details: Human immunodeficiency virus 1, isolate JRFL
Outline: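 HEK293T producer cells cotransfected with a proviral HIV-1 LAI-Δenv-luc plasmid (firefly luciferase in place of env) and an LTR-driven JR-FL env plasmid. The resulting pseudotyped virions complete only one replication round; infection is read out as luciferase signal.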

[2] = Oral bioavailability in cynomolgus monkey at 10 mg/kg; type: ADME, organism-based, Macaca fascicularis; details: in vivo
Outline: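 Oral dose of 10 mpk given as a solution in PEG 400/ethanol.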

[3] = Aqueous solubility of the compound; type: physicochemical; details: buffer
[4] = Oral bioavailability in rat at 1 mg/kg; type: ADME, organism-based; details: in vivo
Outline: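 Rat oral dosing at 1 mpk as a nanosuspension.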

Cytochrome P450 3A4 = Cytochrome P450 3A4 (Homo sapiens, UniProt P08684); test: Inhibition of CYP3A4 (unknown origin); type: ADME
Homo sapiens [5] = organism: Homo sapiens; test: Tmax in human assessed as 1-(4-benzoylpiperazin-1-yl)-2-(4,7-dimethoxy-1H-pyrrolo[2,3-c]pyridin-3-yl)ethane-1,2-dione level; type: ADME
Outline: (§1)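 Healthy volunteers received the phosphonooxymethyl prodrug orally over 25 to 800 mg. Plasma levels of the released parent were followed to derive tmax and t1/2.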

Homo sapiens [6] = organism: Homo sapiens; test: Half life in human assessed as 1-(4-benzoylpiperazin-1-yl)-2-(4,7-dimethoxy-1H-pyrrolo[2,3-c]pyridin-3-yl)ethane-1,2-dione level; type: ADME; outline: as §1
[7] = Competitive inhibition of soluble CD4 binding to HIV-1 gp120 after 2 hrs by ELISA; set-up: species or system Human immunodeficiency virus 1
[8] = Protein binding in human plasma; type: ADME, cell-free; details: read-out: PPB (converted)
[9] = Dissociation constant, pKa of the compound; type: physicochemical
[10] = Aqueous solubility of the compound at pH 7.4; type: physicochemical
[11] = test system: Human immunodeficiency virus 1; test: Antiviral activity against HIV-1 subtype F by p24 ELISA; type: functional; details: Human immunodeficiency virus 1, subtype F
[12] = test system: Human immunodeficiency virus 1; test: Antiviral activity against HIV-1 isolate CRF_BF by p24 ELISA; type: functional; details: Human immunodeficiency virus 1, isolate CRF_BF
[13] = test system: Human immunodeficiency virus 1; test: Antiviral activity against HIV-1 Bal infected in human PM1 cells harboring CCR5 co-receptor after 4 to 6 days by p24 ELISA; type: functional, cell-based; details: Human immunodeficiency virus 1, Bal
[14] = test system: Human immunodeficiency virus 1; test: Antiviral activity against HIV-1 LAI infected in human MT2 cells harboring CXCR4 co-receptor after 4 to 6 days; type: functional, cell-based; details: Human immunodeficiency virus 1, LAI
[15] = Aqueous solubility of the compound at pH 2 to 9; type: physicochemical
[16] = test system: Human immunodeficiency virus 1; test: Antiviral activity against HIV-1 subtype A by p24 ELISA; type: functional; details: Human immunodeficiency virus 1, subtype A
[17] = test system: Human immunodeficiency virus 1; test: Inhibition of [3H]BMS-488043 binding to HIV-1 isolate JRFL gp120 assessed as dissociation half life incubated for 60 mins followed by CD4 addition by scintillation counting method
[18] = test system: Human immunodeficiency virus 1; test: Antiviral activity against HIV-1 F1 by p24 ELISA; type: functional; details: Human immunodeficiency virus 1, F1
[19] = test system: Human immunodeficiency virus 1; test: Antiviral activity against HIV-1 SF-162 infected in human PM1 cells harboring CCR5 co-receptor after 4 to 6 days by p24 ELISA; type: functional, cell-based; details: Human immunodeficiency virus 1, SF-162
[20] = test system: Human immunodeficiency virus 1; test: Antiviral activity against HIV-1 isolate CRF01_AE by p24 ELISA; type: functional; details: Human immunodeficiency virus 1, isolate CRF01_AE
[21] = test system: Human immunodeficiency virus 1; test: Antiviral activity against HIV-1 subtype C by p24 ELISA; type: functional; details: Human immunodeficiency virus 1, subtype C
[22] = test system: Human immunodeficiency virus 1; test: Antiviral activity against HIV-1 RF infected in human MT2 cells harboring CXCR4 co-receptor after 4 to 6 days; type: functional, cell-based; details: Human immunodeficiency virus 1, RF
[23] = test system: Human immunodeficiency virus 1; test: Antiviral activity against HIV-1 89.6 infected in human PM1 cells harboring dual co-receptors after 4 to 6 days by p24 ELISA; type: functional, cell-based; details: Human immunodeficiency virus 1, 89.6, PM1
[24] = Oral bioavailability in rat dosed as suspension; type: ADME, organism-based; details: in vivo
[25] = test system: Human immunodeficiency virus 1; test: Antiviral activity against HIV-1 NL4 - 3 infected in human MT2 cells harboring CXCR4 co-receptor after 4 to 6 days; type: functional, cell-based; details: Human immunodeficiency virus 1, NL4 - 3, MT2
[26] = test system: Human immunodeficiency virus 1; test: Antiviral activity against HIV-1 JR-FL infected in human PM1 cells harboring CCR5 co-receptor after 4 to 6 days by p24 ELISA; type: functional, cell-based; details: Human immunodeficiency virus 1, JR-FL
[27] = test system: Human immunodeficiency virus 1; test: Antiviral activity against HIV-1 subtype B by p24 ELISA; type: functional; details: Human immunodeficiency virus 1, subtype B
[28] = test system: Human immunodeficiency virus 1; test: Antiviral activity against HIV-1 isolate CRF02_AG by p24 ELISA; type: functional; details: Human immunodeficiency virus 1, isolate CRF02_AG
[29] = test system: Human immunodeficiency virus 1; test: Antiviral activity against HIV1 infected in human assessed as decrease in viral load in plasma at 1800 mg bid measured on day 8; type: functional
Outline: (§2)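 Eight-day monotherapy in HIV-1-infected subjects: 800 or 1800 mg given BID with a high-fat meal (n = 12 per arm, placebo n = 6). Plasma viral load was measured on day 8 and reported as mean decline in log10 copies/mL.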

[30] = Half life in human administered as capsule; type: ADME; details: po
[31] = test system: Human immunodeficiency virus 1; test: Antiviral activity against HIV1 infected in human assessed as decrease in viral load in plasma at 800 mg bid measured on day 8; type: functional; outline: as §2
[32] = test system: Human immunodeficiency virus 1; test: Inhibition of [3H]BMS-488043 binding to HIV-1 isolate JRFL gp120 assessed as association half life after 60 mins by scintillation counting method
[33] = test system: Human immunodeficiency virus 1; test: Antiviral activity against HIV-1 3B infected in human MT2 cells harboring CXCR4 co-receptor after 4 to 6 days; type: functional, cell-based; details: Human immunodeficiency virus 1, 3B
[34] = test system: Human immunodeficiency virus 1; test: Antiviral activity against HIV-1 isolate MN infected in human MT2 cells harboring CXCR4 co-receptor after 4 to 6 days; type: functional, cell-based; details: Human immunodeficiency virus 1, isolate MN
[35] = Inhibition of [3H]BMS-488043 binding to HIV-1 isolate JRFL gp120 after 60 mins by scintillation counting method; set-up: species or system Human immunodeficiency virus 1
[36] = Solubility of the compound in acetonitrile; type: physicochemical
[37] = test system: Human immunodeficiency virus 2; test: Antiviral activity against HIV2; type: functional
[38] = test system: Simian immunodeficiency virus; test: Antiviral activity against SIV; type: functional
[39] = Aqueous solubility of the compound at pH 1.5 to 8.2; type: physicochemical
Outline: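 Aqueous solubility measured over pH 1.5−8.2 at room temperature.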

Rhesus monkey = test: Oral bioavailability in monkey assessed as 1-(4-benzoylpiperazin-1-yl)-2-(4-methoxy-7-(3-methyl-1H-1,2,4-triazol-1-yl)-1H-pyrrolo[2,3-c]pyridin-3-yl)ethane-1,2-dione level; type: ADME, organism-based, Macaca mulatta; details: in vivo
Canis familiaris = test: Oral bioavailability in dog assessed as 1-(4-benzoylpiperazin-1-yl)-2-(4-methoxy-7-(3-methyl-1H-1,2,4-triazol-1-yl)-1H-pyrrolo[2,3-c]pyridin-3-yl)ethane-1,2-dione level; type: ADME, organism-based, Canis lupus familiaris; details: in vivo
Homo sapiens [40] = organism: Homo sapiens; test: Half life in human assessed as 1-(4-benzoylpiperazin-1-yl)-2-(4-methoxy-7-(3-methyl-1H-1,2,4-triazol-1-yl)-1H-pyrrolo[2,3-c]pyridin-3-yl)ethane-1,2-dione level; type: ADME
Rattus norvegicus = test: Oral bioavailability in rat assessed as 1-(4-benzoylpiperazin-1-yl)-2-(4-methoxy-7-(3-methyl-1H-1,2,4-triazol-1-yl)-1H-pyrrolo[2,3-c]pyridin-3-yl)ethane-1,2-dione level; type: ADME, organism-based; details: in vivo

Chain of Cytochrome P450 3A4 (P08684 whole entry): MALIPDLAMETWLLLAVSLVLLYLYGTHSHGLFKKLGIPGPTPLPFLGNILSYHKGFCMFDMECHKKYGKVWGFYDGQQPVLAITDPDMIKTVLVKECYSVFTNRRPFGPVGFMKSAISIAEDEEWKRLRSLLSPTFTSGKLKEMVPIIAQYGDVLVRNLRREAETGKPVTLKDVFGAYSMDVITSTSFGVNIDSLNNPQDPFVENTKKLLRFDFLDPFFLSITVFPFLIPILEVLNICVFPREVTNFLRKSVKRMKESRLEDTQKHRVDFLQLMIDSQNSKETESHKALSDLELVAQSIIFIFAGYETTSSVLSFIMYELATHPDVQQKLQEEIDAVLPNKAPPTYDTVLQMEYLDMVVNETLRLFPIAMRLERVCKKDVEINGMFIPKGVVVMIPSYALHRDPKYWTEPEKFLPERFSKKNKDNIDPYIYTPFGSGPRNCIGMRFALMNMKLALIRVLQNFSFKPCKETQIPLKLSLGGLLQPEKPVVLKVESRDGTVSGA

COc1cnc(-n2cc(C)cn2)c2[nH]cc(C(=O)C(=O)N3CCN(C(=O)c4ccccc4)CC3)c12
EC50 [1]: 0.41 nM

O=C(C(=O)N1CCN(C(=O)c2ccccc2)CC1)c1c[nH]c2cccc(F)c12
bioavailability [2]: 100%
solubility [3]: 5 µg/mL (≈ 13.2 µM)
bioavailability [4]: 4%

COc1cnc(-n2ccnn2)c2[nH]cc(C(=O)C(=O)N3CCN(C(=O)c4ccccc4)CC3)c12
EC50 [1]: 0.78 nM

COc1cnc(-n2ccc(C)n2)c2[nH]cc(C(=O)C(=O)N3CCN(C(=O)c4ccccc4)CC3)c12
EC50 [1]: 0.11 nM

COc1cnc(-n2cncn2)c2[nH]cc(C(=O)C(=O)N3CCN(C(=O)c4ccccc4)CC3)c12
EC50 [1]: 0.21 nM
IC50 (Cytochrome P450 3A4): 1000 nM

COc1cnc(OC)c2c1c(C(=O)C(=O)N1CCN(C(=O)c3ccccc3)CC1)cn2COP(=O)(O)O.NCCCC[C@H](N)C(=O)O
Tmax (Homo sapiens [5]): 0.5 to 1 h
t1/2 (Homo sapiens [6]): 1.5 h

COc1ccnc2[nH]cc(C(=O)C(=O)N3CCN(C(=O)c4ccccc4)C[C@H]3C)c12
IC50 [7]: 100 nM
fraction unbound [8]: 0.27
pKa [9]: 2.9 to 9.6

O=C(C(=O)N1CCN(C(=O)c2ccccc2)CC1)c1c[nH]c2c(-n3ccnn3)ncc(F)c12
solubility [10]: 7 µg/mL (≈ 15.6 µM)

COc1cnc(-n2cnc(C)n2)c2[nH]cc(C(=O)C(=O)N3CCN(C(=O)c4ccccc4)CC3)c12
EC50 [1]: 0.14 nM
EC50 [11]: 0.1 nM
EC50 [12]: 3.09 nM
EC50 [13]: 1.7 nM
EC50 [14]: 0.7 nM
solubility [15]: 20 µg/mL (≈ 42.2 µM)
EC50 [16]: 2.24 nM
T1/2 [17]: 7.63 h
EC50 [18]: 3.75 nM
EC50 [19]: 0.5 nM
EC50 [20]: > 100 nM
EC50 [21]: 1.14 nM
EC50 [22]: > 2000 nM
EC50 [23]: 57.6 nM
bioavailability [24]: 52%
EC50 [25]: 2.2 nM
EC50 [26]: 0.4 nM
EC50 [27]: 0.34 nM
EC50 [28]: 1.77 nM

COc1ncc(OC)c2c(C(=O)C(=O)N3CCN(C(=O)c4ccccc4)CC3)c[nH]c12
Activity [29]: 0.96 log10/ml
EC50 [13]: 23 nM
EC50 [14]: 4.1 nM
IC50 [7]: 87 nM
T1/2 [17]: 0.717 h
EC50 [19]: 4.7 nM
fraction unbound [8]: 0.05
half-life [30]: 10 h
EC50 [22]: > 2000 nM
Activity [31]: 0.72 log10/ml
T1/2 [32]: 2 to 3 min
pKa [9]: 2.9 to 9.3
EC50 [23]: ≥ 871 nM
EC50 [33]: 160 nM
EC50 [34]: > 1000 nM
EC50 [25]: 17.4 nM
EC50 [26]: 3 nM
Kd [35]: 19.1 nM

COc1cnc(Br)c2[nH]cc(C(=O)C(=O)N3CCN(C(=O)c4ccccc4)CC3)c12
solubility [36]: < 500 µg/mL

O=C(C(=O)N1CCN(C(=O)c2ccccc2)CC1)c1c[nH]c2ccccc12
EC50 [37]: > 200000 nM
EC50 [38]: > 200000 nM

COc1cnc(-n2cnc(C)n2)c2c1c(C(=O)C(=O)N1CCN(C(=O)c3ccccc3)CC1)cn2COP(=O)(O)O.NC(CO)(CO)CO [FOSTEMSAVIR TROMETHAMINE]
solubility [39]: > 11000 µg/mL
bioavailability (Rhesus monkey): 80 to 122%
bioavailability (Canis familiaris): 80 to 122%
Activity [31]: <1 log10/ml
t1/2 (Homo sapiens [40]): 1.5 h
bioavailability (Rattus norvegicus): 80 to 122%

O=C(C(=O)N1CCN(C(=O)c2ccccc2)CC1)c1c[nH]c2c(-c3ncon3)ncc(F)c12
EC50 [1]: 1.3 nM

— ChEMBL document CHEMBL4033779 (J Med Chem, 2018)
